# The list is not random: actives were taken first. Their share in the collection is about 2.5%.
# Rin1 Abl inh: blocks binding of human Rin1 to Abl. P00519+Q13671. TR-FRET Rin1/Abl binding, biochemical. inhibition, % at 7.35 µM. 360,000 compounds, 0.4% hits; in the data active means inhibition above about 5%, passing the limit was not always enough
# UHRF1 MBD2 ctr: human UHRF1 methylated DNA binding inhibitors. Q96T88. UHRF1 binding to methylated oligo, TR-FRET. inhibition, % at 4.4 µM. 370,000 compounds, 0.75% hits; in the data active means inhibition above about 21%;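 further: UHRF1 SRA domain binding a hemimethylated CpG hairpin DNA probe; 0% = median of test compound wells and 100% = reference inhibitor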
# ABHD5-PLIN5 inh: blocks binding of human ABHD5 to perilipin-5; Q00G26+Q8WTS1; 360,000 compounds, 0.78% hits; inhibition, % at 4 µM; AID 602281; Split G. princeps luciferase complementation, luminescence, 4 h;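 active means inhibition above the mean inhibition across every tested compound plus 3 SD, cut at about 22% in these data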;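 further: 0% = DMSO only wells and the 100% control is not disclosed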
# Arr AP2 block: inhibitors of human beta-arrestin and AP2 interaction; FITC-arrestin peptide / GST-AP2 beads, flow cytometry; AP2 beta2 appendage carries R879A mutation; inhibition, % at 10 µM; 340,000 compounds, 0.31% hits; AID 504490;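 active means inhibition above a set limit, near 3 SD of compounds lacking own fluorescence, cut at about 54% in these data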;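 further: plate controls were DMSO wells for no effect and 5 µM unlabelled arrestin peptide for full effect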
#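 test system = AP2 appendage R879A on GSH beads | buffer or medium = PBS plus Tween 20 (0.05%) and BSA (0.1%) | incubation = 12 min plus 1 h, RT | detection = bead flow cytometry, FITC channel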
# B2AR ag: human beta-2 adrenergic receptor agonism by FAP. P07550. AID 504454. 340,000 compounds, 0.43% hits. response, % (test concentration not listed). Am2.2-beta2AR cells, FAP receptor internalization, flow cytometry;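 active means response above a set limit, near 3 SD of response in nonfluorescent compounds, cut at about 42% in these data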
# MBD2 inh: blocks human MBD2 binding to methylated DNA. Q9UBB5. TR-FRET, MBD2 binding to methylated oligonucleotide. inhibition, % at 4.4 µM. 370,000 compounds, 0.31% hits; in the data active means inhibition above about 13%
# Arr-AP2 CP1: human beta-arrestin and AP2 interaction inhibition, cherry pick; shares compounds with Arr AP2 block; 1,300 compounds, 2% hits; AID 504908; GST-AP2 beads, FITC arrestin peptide binding, flow cytometry; GST-fused beta2-adaptin appendage, R879A mutant; inhibition, % at 10 µM;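 active means inhibition above a set limit, roughly 3 SD of non-fluorescent compound noise, cut at about 38% in these data; inactive means inhibition at or below that limit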;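 further: loss of bead fluorescence from 50 nM FITC arrestin peptide bound to appendage; 0% = negative control wells and 100% = excess unlabelled arrestin peptide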
# GST-FITC bead: counter-screen for beta-arrestin AP2 inhibitors: GST-GSH bead binding; shares compounds with Arr AP2 block; GST-fluorescein binding to GSH beads, fluorescence; inhibition, % at 10 µM; 1,300 compounds, 2% hits; AID 588338;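 active means inhibition above 50%, about 3 SD of the inhibition seen with non-fluorescent compounds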;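 further: fluorescein maleimide labelled GST captured on 4 micron glutathione beads; higher means more loss of bead fluorescence from quenching or blocked binding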
# Numbers without * were called inactive; nt = no result shown.
SMILES,Rin1 Abl inh,UHRF1 MBD2 ctr,ABHD5-PLIN5 inh,Arr AP2 block,B2AR ag,MBD2 inh,Arr-AP2 CP1,GST-FITC bead
Cc1cccc(NC(=S)N(Cc2ccc(Cl)cc2)Cc2ccc(C(=O)O)cc2)c1,2,-1,1,56*,-7,-1,3,-4
CN(CC(=O)NCCc1ccc(S(N)(=O)=O)cc1)S(=O)(=O)c1cccc2nsnc12,1,1,13,80*,5,-3,-1,-10
N#Cc1nc(-c2ccco2)oc1NCc1ccc(F)cc1,3,0,-3,72*,-4,-9,-8,-3
CN(CCc1ccccn1)C(=O)c1ccc(Sc2ccccc2Cl)c([N+](=O)[O-])c1,nt,2,nt,nt,nt,5,nt,nt
O=C(Nc1ccc(C(O)(C(F)(F)F)C(F)(F)F)cc1)c1ccc(F)cc1F,nt,0,nt,nt,nt,4,nt,nt
CCOC(=O)/C(=N\O)C1=NC(C)(C)Cc2ccccc21,1,-2,0,-4,6,-2,nt,nt
CN1CC(COCc2ccccc2)Oc2ccccc2S1(=O)=O (centres undefined),-2,-2,-4,5,-5,0,nt,nt
CN(NC(=O)COc1ccccc1)C1=NS(=O)(=O)c2ccccc21,3,-1,1,62*,5,0,0,-7
C=CCN1C(=O)/C(=C/c2ccc(-c3ccc(F)cc3)o2)SC1=S,1,-3,-1,67*,-143,-3,10,20
Cc1nc2ccccc2c(=O)n1Cc1ccco1,-2,2,-1,-11,0,7,nt,nt
O=C(CSc1nc(O)c(C(c2ccccc2)c2ccccc2)c(=O)[nH]1)N1CCOCC1,0,0,1,68*,7,0,-17,-6
Cc1cccc(C(=O)Nc2ccc(C(=O)N/N=C/c3cccnc3)cc2)c1,-3,1,-2,20,0,1,nt,nt
CC1CC2(CCCCC2)Nc2ccc3ccccc3c21 (centres undefined),2,-3,-7,25,5,-4,nt,nt
Cc1cc2nc(/C(C#N)=C\c3ccc(-c4ccccc4C(=O)O)o3)[nH]c2cc1C,-1,-3,3,54*,-2,-5,6,15
CC(C)(C)S(=O)(=O)/C(C#N)=N/Nc1ccc(Cl)cc1,6,-1,1,57*,8,-4,-4,-2
O=C(CCNc1n[nH]c(=O)[nH]c1=O)N1CCCCC1,2,3,2,19,-2,1,nt,nt
CCOC(=O)c1cc2c(ccn2C)n1Cc1ccc(Cl)cc1,-3,-3,-14,54*,3,0,-9,-2
CCOC(=O)C1=CCN(S(=O)(=O)c2ccc(Cl)cc2)C1c1cccc(Cl)c1 (centres undefined),nt,-2,nt,nt,nt,2,nt,nt
CN(C)c1ccc(C(=O)/C=C/c2ccc(Br)cc2)cc1,2,0,5,98*,-1,4,38*,190*
CCN(CC)CCCNC(=O)c1cn(C(C)c2ccccc2)nn1 (centres undefined),nt,0,nt,nt,nt,3,nt,nt
CCCCCOc1ccc(NC(=O)CSc2cccc3cccnc23)cc1,3,-16,-6,107*,-6,-2,4,-4
CC(/C=C/c1ccccc1F)=N\NC(=O)c1ccccc1,0,1,6,-14,3,1,nt,nt
CN(C(=O)COC(=O)c1ccc(S(=O)(=O)N2CCCCCC2)cc1)c1ccccc1,-4,5,-11,nt,nt,-1,nt,nt
O=C(c1cncnc1)N1CCC(n2nnc3ncccc32)CC1,nt,-1,nt,nt,nt,-3,nt,nt
Cc1ccc(F)cc1CNC(=O)C1CCC(=O)N(CCc2ccccc2)C1 (centres undefined),5,1,1,2,15,-4,5,-2
SMILES,Rin1 Abl inh,UHRF1 MBD2 ctr,ABHD5-PLIN5 inh,Arr AP2 block,B2AR ag,MBD2 inh,Arr-AP2 CP1,GST-FITC bead
COc1ccc(C(=O)C2CCN(c3ncnc4sccc34)CC2)cc1,nt,0,nt,nt,nt,4,nt,nt
Nc1cccnc1S(=O)(=O)c1ccccc1,2,-2,2,-11,-1,-3,nt,nt
COC(=O)C1CCN(C(=O)c2oc3c(Cl)cc(C)cc3c2C)CC1,3,2,-1,-4,5,-1,nt,nt
CC(=O)OC(COc1ccccc1)Cn1cnc2ccccc21 (centres undefined),2,2,5,55*,3,-5,-6,-12
O=S(=O)(c1cccc(-c2cn3cccnc3n2)c1)N1CCCCCC1,1,0,-8,61*,2,-2,-1,-4
CC1CCN(C(=S)NC(=O)c2ccc(C(C)(C)C)cc2)CC1,-2,0,-9,-3,-10,-2,nt,nt
O=S(=O)(c1ccccc1F)N1CCN(Cc2cc3c(cc2O)OCO3)CC1,1,-3,16,24,-9,-4,nt,nt
COc1ccc(S(=O)(=O)NCC2CCCN(Cc3cccc(C(C)=O)c3)C2)cc1 (centres undefined),-3,-3,-3,62*,-5,-4,5,-1
CCOC(=O)Cn1cc(CN2CCS(=O)(=O)N(Cc3ccc(OC)cc3)C(C(=O)OC)C2)nn1 (centres undefined),nt,14,nt,nt,nt,11,nt,nt
Cc1ccccc1/C=N/Nc1ccc(Cl)nn1,1,0,-2,60*,2,4,-14,-4
CN1Cc2nnn(Cc3ccccc3)c2-c2cc(N3CCCC3)ccc2S1(=O)=O,nt,-5,nt,nt,nt,-2,nt,nt
CCCOc1ccc(C2C(C(=O)c3ccc(C)o3)=C(O)C(=O)N2Cc2ccco2)cc1OCC (centres undefined),-4,-3,12,64*,18,1,7,2
O=C(CCCC(=O)c1ccc(O)cc1)c1ccc(O)cc1,1,-3,1,24,-9,3,nt,nt
C[C@H]1COc2cc(N3CCCC3)ccc2S(=O)(=O)N1,nt,2,nt,nt,nt,-3,nt,nt
CCOc1cccc(OCCCNCCCOC)c1,-3,-2,0,93*,3,-3,4,-6
O=C(Cn1cc(C(F)(F)F)ccc1=O)N1CCc2ccccc21,0,-2,7,65*,-10,-4,-11,-3
CN(C)[C@@H]1CCN(c2cccc3c2S(=O)(=O)N2CC[C@@H](C2)O3)C1,nt,0,nt,nt,nt,3,nt,nt
CC12CCC(=O)N1C(C(=O)N1CCN(S(=O)(=O)c3cccc(C(F)(F)F)c3)CC1)CS2 (centres undefined),5,1,-2,57*,-6,0,-1,-4

# High-throughput results deposited in PubChem BioAssay by several laboratories.
